The text below walks through data of ChEMBL document CHEMBL1145930, “Synthesis and evaluation of nitroheterocyclic carbamate prodrugs for use with nitroreductase-mediated gene-directed enzyme prodrug therapy” (J Med Chem, 2003).

For series [1], the system named is SK-OV-3. In words: Inhibitory activity was determined against SKOV3 cell line in human. Type of series: functional, cell-based. The gist of the method: (§1)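 Aerobic growth inhibition of log-phase cells (parental NTR-negative lines). Cultures seeded 24 h before an 18 h drug exposure; cell density read 4–5 days later by sulforhodamine B staining. IC50 is the concentration giving 50% growth inhibition versus same-plate controls. Mean ± SEM of up to five independent experiments.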

Series [2] relates to EMT6. Nature of the series: Inhibitory activity against EMT6 murine cell line. The settings on record: Mus musculus. It is filed as functional, cell-based. A digest of the protocol: as §1
Series [3] deals with EMT6. Nature of the series: Ratio between EMT6 and EMT6-NTRpuro was determined. It is filed as functional, Mus musculus. A digest of the protocol:
(§2)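 Parental and stably NTR-transfected cells were tested in parallel by aerobic SRB growth inhibition (18 h exposure, readout 4–5 days later). The ratio is IC50(NTR-ve)/IC50(NTR+ve), calculated within each experiment. Selection drug was kept during passage but omitted during experiments: puromycin 15 µM for V79, 5 µM for EMT6; G418 300 µg/mL for SKOV3/WiDr.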

Series [4] has as its system WiDr. In words: Ratio between WiDr and WiDr-NTRneo was determined. Type of series: functional, Homo sapiens. The gist of the method: as §2
Series [5] concerns SK-OV-3. In words: Ratio between SKOV3 and SKOV3-NTR neo was determined. Type of series: functional, Homo sapiens. A digest of the protocol: as §2
Series [6] deals with WiDr. Nature of the series: Inhibitory activity was determined against WiDr cell line in human. It is filed as functional, cell-based. A digest of the protocol: as §1
In series [7] the test system is V79. Nature of the series: Inhibitory activity was determined against V79 cell line in chinese hamster. Type of series: functional, cell-based. The settings on record: Cricetulus griseus. The gist of the method:
as §1

For series [8], the system named is V79. Nature of the series: Ratio between V79 and V79-NTRpuro was determined. Type of series: functional, Cricetulus griseus. The gist of the method: as §2
Series [9] is described as follows: Solubility in alpha-MEM culture medium. Type of series: physicochemical. A digest of the protocol:
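Solubility measured in α-MEM culture medium with 5% fetal calf serum, by HPLC analysis of the supernatant of a saturated solution.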

The next series has as its system Mus musculus. Nature of the series: In vivo maximum tolerance dose in C3H mice by ip administration. It is filed as functional. The gist of the method:
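Male C3H mice (ca. 25 g), groups of six, given single ip doses in 10^(1/8)-fold increments. Vehicle DMSO at 1 μL/g for most compounds; CB1954 given in 10% DMA/40% PEG400/50% water at 10 μL/g. Animals observed daily for 60 days; any losing >15% body weight or becoming moribund were terminated.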

In series [10] the test system is EMT6. In words: Inhibitory activity against EMT6 (mouse mammary carcinoma) murine cell line. Type of series: functional, cell-based. The gist of the method: as §1
Series [11] concerns SK-OV-3. Nature of the series: Inhibitory activity against SKOV3 (human ovarian carcinoma) cell line in human. Type of series: functional, cell-based. The gist of the method:
as §1

Converted amounts (≈) assume the structure as drawn.

Turning to `CCOC(=O)c1cc(COC(=O)Nc2cc3c(c4ccccc24)C(C(=O)c2cc4cc(OC)c(OC)c(OC)c4[nH]2)CN3CCl)c([N+](=O)[O-])n1C` (centres undefined), the IC50 is 97 µM in the series with SK-OV-3 [1], 28 µM with EMT6 [2], 94 µM with WiDr [6] and 24 µM in the series on V79 [7]. The Ratio was found to be 12 in the series on EMT6 [3], 13 in the series on WiDr [4], 9.6 in the series on SK-OV-3 [5] and 2 in the series on V79 [8].

As for `COc1cc2cc(C(=O)C3CN(CCl)c4cc(NC(=O)OCc5ccn(C)c5[N+](=O)[O-])c5ccccc5c43)[nH]c2c(OC)c1OC` (centres undefined), the half-inhibitory concentration (IC50) in the series with SK-OV-3 [1] worked out at 116 µM; in the series with EMT6 [2], 64 µM; with WiDr [6] it was 219 µM; in the series with V79 [7] it was 62 µM. Besides, the Ratio with EMT6 [3] is listed as 1.3; with WiDr [4] it was 1.8; in the series on SK-OV-3 [5], 0.5; in the series on V79 [8], 1.5. Further, in series [9], the concentration in solution (solubility) was 18 µM (≈ 11.7 µg/mL).

As for `COc1cc2cc(C(=O)C3CN(CCl)c4cc(NC(=O)OCc5cnc([N+](=O)[O-])n5C)c5ccccc5c43)[nH]c2c(OC)c1OC` (centres undefined), the MTD in the series on Mus musculus was over 1000 µM. Also, the concentration for half-maximal inhibition (IC50) in the series with SK-OV-3 [1] came to 75 µM; in the series with EMT6 [2] it was 19.6 µM; in the series with WiDr [6] it was 75 µM; in the series with V79 [7] it was 24 µM. The Ratio with EMT6 [3] was 62; with WiDr [4] it was 40; in the series on SK-OV-3 [5] it was 21; with V79 [8] it was 14.7. The same compound displayed a solubility in [9] of 17 µM (≈ 11 µg/mL).

Take `COc1cc2cc(C(=O)C3CN(CCl)c4cc(NC(=O)OCc5ccc([N+](=O)[O-])n5C)c5ccccc5c43)[nH]c2c(OC)c1OC` (centres undefined): the IC50 was determined as 265 µM with SK-OV-3 [1], 49 µM with EMT6 [2], 182 µM in the series with WiDr [6] and 53 µM with V79 [7]. The Ratio in the series with EMT6 [3] is reported as 1.2; in the series on WiDr [4] it was 2.5; with SK-OV-3 [5], 1.3; with V79 [8] it was 1. Moreover, in series [9], the solubility is 9 µM (≈ 5.83 µg/mL).

Take `COc1cc2cc(C(=O)C3CN(CCl)c4cc(NC(=O)OCc5ncc([N+](=O)[O-])n5CCO)c5ccccc5c43)[nH]c2c(OC)c1OC` (centres undefined): the IC50 with SK-OV-3 [1] came to 378 µM; in the series with EMT6 [2], 129 µM; in the series on WiDr [6], 427 µM; in the series on V79 [7], 94 µM. Moreover, the Ratio in the series with EMT6 [3] was 11; in the series with WiDr [4], 12.4; in the series with SK-OV-3 [5], 26; with V79 [8] it was 1.2. This compound showed a solubility in series [9] of 20 µM (≈ 13.6 µg/mL).

Regarding `NC(=O)c1cc(N(CCBr)CCBr)c([N+](=O)[O-])cc1[N+](=O)[O-]`, the IC50 worked out at 58 µM with SK-OV-3 [1] and 54 µM in the series with EMT6 [2]. The Ratio came to 1380 in the series with EMT6 [3], 174 in the series on WiDr [4], 211 with SK-OV-3 [5] and 302 with V79 [8]. In series [9], this compound came in with a solubility of 40 µM (≈ 17.6 µg/mL).

For the compound `COc1cc2cc(C(=O)C3CN(CCl)c4cc(NC(=O)OCc5cnn(C)c5[N+](=O)[O-])c5ccccc5c43)[nH]c2c(OC)c1OC` (centres undefined), the half-inhibitory concentration (IC50) is 0.032 µM in the series on SK-OV-3 [1], 39 µM in the series with EMT6 [2], 0.0113 µM with WiDr [6] and 41 µM with V79 [7]. Further, the Ratio worked out at 87 in the series with EMT6 [3], 13.5 in the series with WiDr [4], 30.3 with SK-OV-3 [5] and 37 in the series on V79 [8]. The compound further showed a solubility in [9] of 8 µM (≈ 5.19 µg/mL).

With `COc1cc2cc(C(=O)C3CN(CCl)c4cc(NC(=O)OCc5ccc([N+](=O)[O-])o5)c5ccccc5c43)[nH]c2c(OC)c1OC` (centres undefined), the IC50 is 76 µM in the series on SK-OV-3 [1], 18 µM with EMT6 [2], 89 µM with WiDr [6] and 20 µM in the series on V79 [7]. For the same compound, the Ratio with EMT6 [3] is recorded as 1.2; in the series with WiDr [4], 1.9; in the series with SK-OV-3 [5], 1.2; in the series on V79 [8], 1.1. This compound registered a solubility in series [9] of 11 µM (≈ 6.99 µg/mL).

For `COc1cc2cc(C(=O)C3CN(CCl)c4cc(NC(=O)OCc5ccc([N+](=O)[O-])s5)c5ccccc5c43)[nH]c2c(OC)c1OC` (centres undefined), the IC50 with SK-OV-3 [1] came to 0.0106 µM; in the series with EMT6 [2] it was 0.0043 µM; in the series on WiDr [6], 0.018 µM; in the series on V79 [7], 0.0035 µM. Also, the Ratio in the series on EMT6 [3] came to 16; with WiDr [4], 13.5; in the series with SK-OV-3 [5] it was 7; with V79 [8] it was 3.1. This compound also returned a solubility in series [9] of 4 µM (≈ 2.6 µg/mL).

Turning to `COc1cc2cc(C(=O)C3CN(CCl)c4cc(NC(=O)OCc5ncn(C)c5[N+](=O)[O-])c5ccccc5c43)[nH]c2c(OC)c1OC` (centres undefined), the IC50 in the series with SK-OV-3 [1] is 61 µM; in the series with EMT6 [2] it was 63 µM; in the series on WiDr [6], 0.024 µM; with V79 [7], 44 µM. For the same compound, the Ratio with EMT6 [3] was determined as 6.5; in the series with WiDr [4], 3.4; in the series with SK-OV-3 [5] it was 5.6; in the series on V79 [8] it was 1.4. This compound also showed a solubility in series [9] of 5.5 µM (≈ 3.57 µg/mL).

For `CCOC(=O)c1cc([N+](=O)[O-])c(COC(=O)Nc2cc3c(c4ccccc24)C(C(=O)c2cc4cc(OC)c(OC)c(OC)c4[nH]2)CN3CCl)n1C` (centres undefined), the IC50 with SK-OV-3 [1] is 98 µM; in the series with WiDr [6], 223 µM; with V79 [7], 52 µM. Also, the figures for the Ratio in the series with WiDr [4], in the series with SK-OV-3 [5] and with V79 [8] were 1.3, 0.8 and 1.8, respectively. For the same compound, in series [9], the concentration in solution (solubility) came to 21 µM (≈ 15.1 µg/mL).

In the series on Mus musculus, `COc1cc2cc(C(=O)C3CN(CCl)c4cc(NC(=O)OCc5ncc([N+](=O)[O-])n5C)c5ccccc5c43)[nH]c2c(OC)c1OC` (centres undefined) had an MTD of over 1000 µM. Further, the IC50 in the series with SK-OV-3 [1] is 146 µM; with EMT6 [2] it was 78 µM; in the series on WiDr [6], 230 µM; with V79 [7], 68 µM. Also, the Ratio in the series with EMT6 [3] was found to be 71; in the series with WiDr [4], 100; in the series with SK-OV-3 [5], 50; in the series on V79 [8] it was 10. Moreover, the concentration in solution in [9] (solubility) was 8 µM (≈ 5.19 µg/mL).

With `COc1cc2cc(C(=O)C3CN(CCl)c4cc(NC(=O)OCc5c([N+](=O)[O-])ccn5C)c5ccccc5c43)[nH]c2c(OC)c1OC` (centres undefined), the IC50 with SK-OV-3 [1] was 0.025 µM; with EMT6 [2], 15 µM; with WiDr [6] it was 0.028 µM; with V79 [7], 0.006 µM. The Ratio amounted to 1.5 in the series on EMT6 [3], 1.4 with WiDr [4], 0.7 with SK-OV-3 [5] and 0.9 in the series with V79 [8]. In addition, the concentration in solution in series [9] (solubility) was 8.4 µM (≈ 5.44 µg/mL).

Turning to `COc1cc2cc(C(=O)C3CN(CCl)c4cc(NC(=O)OCc5c([N+](=O)[O-])ncn5C)c5ccccc5c43)[nH]c2c(OC)c1OC` (centres undefined), the IC50 in the series with SK-OV-3 [1] stood at 185 µM; in the series with EMT6 [2], 73 µM; with WiDr [6], 201 µM; in the series on V79 [7] it was 55 µM. For the same compound, the Ratio in the series on EMT6 [3] is reported as 2.1; in the series on WiDr [4], 2.8; with SK-OV-3 [5] it was 4.8; in the series with V79 [8], 1.2. The compound also returned a solubility in [9] of 13 µM (≈ 8.44 µg/mL).

In the case of `COc1cc2cc(C(=O)N3CC(CCl)c4c3cc(N)c3ccccc43)[nH]c2c(OC)c1OC` (centres undefined), the IC50 in the series with SK-OV-3 [1] was found to be 0.0011 µM; in the series with EMT6 [2], 0.00037 µM; in the series on WiDr [6], 0.0016 µM; with V79 [7], 0.00033 µM. Further, the Ratio with EMT6 [3] worked out at 2; in the series on WiDr [4], 0.9; in the series on SK-OV-3 [5], 0.55; in the series on V79 [8], 0.9. This compound also displayed a solubility in series [9] of 197 µM (≈ 91.8 µg/mL).

For `NC(=O)c1cc(N2CC2)c([N+](=O)[O-])cc1[N+](=O)[O-]` [TRETAZICAR], the Ratio in the series on EMT6 [3] is listed as 930; in the series on WiDr [4], 51; in the series on SK-OV-3 [5] it was 317; with V79 [8], 2090. This compound also yielded a solubility in series [9] of 1600 µM (≈ 403 µg/mL). The IC50 was 71 µM with EMT6 [10] and 174 µM in the series on SK-OV-3 [11].

In general, IC50 refers to the concentration needed to halve the response being measured. The low end stands for greater potency in that assay, the high end for weaker potency in that assay. As usually defined, the solubility is how much of the substance goes into solution per volume. The low end stands for a poorly soluble substance, the high end for a readily soluble substance.
